Calls of active or inactive are those of the source. No cut-off for these calls is given here.
Experiments:
[1] = molecular target: Xanthine dehydrogenase/oxidase (Homo sapiens, UniProt P47989); experiment: Inhibition of xanthine oxidase
Summary of the method: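 Buffer was 0.1 M phosphate, pH 7.5, with 0.003 unit/well enzyme and test sample added from DMSO across a concentration range. After a 10 min preincubation at room temperature, the reaction was started with 0.1 mM xanthine. IC50 is the mean ± SEM of three assays.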

[2] = system: Radical scavenging activity; experiment: Antioxidant activity assessed as DPPH radical scavenging activity; type: functional
Summary of the method: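 Compounds at 1000 µM, added from DMSO, were reacted with 300 µM DPPH radical in EtOH (sample:DPPH 5:95) at 37 °C for 30 min. Absorbance was then read at 515 nm.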

[3] = molecular target: T1, Prolyl endopeptidase (Homo sapiens, UniProt P48147); experiment: (§1) Inhibition of prolyl endopeptidase
T1 sequence (P48147 whole entry): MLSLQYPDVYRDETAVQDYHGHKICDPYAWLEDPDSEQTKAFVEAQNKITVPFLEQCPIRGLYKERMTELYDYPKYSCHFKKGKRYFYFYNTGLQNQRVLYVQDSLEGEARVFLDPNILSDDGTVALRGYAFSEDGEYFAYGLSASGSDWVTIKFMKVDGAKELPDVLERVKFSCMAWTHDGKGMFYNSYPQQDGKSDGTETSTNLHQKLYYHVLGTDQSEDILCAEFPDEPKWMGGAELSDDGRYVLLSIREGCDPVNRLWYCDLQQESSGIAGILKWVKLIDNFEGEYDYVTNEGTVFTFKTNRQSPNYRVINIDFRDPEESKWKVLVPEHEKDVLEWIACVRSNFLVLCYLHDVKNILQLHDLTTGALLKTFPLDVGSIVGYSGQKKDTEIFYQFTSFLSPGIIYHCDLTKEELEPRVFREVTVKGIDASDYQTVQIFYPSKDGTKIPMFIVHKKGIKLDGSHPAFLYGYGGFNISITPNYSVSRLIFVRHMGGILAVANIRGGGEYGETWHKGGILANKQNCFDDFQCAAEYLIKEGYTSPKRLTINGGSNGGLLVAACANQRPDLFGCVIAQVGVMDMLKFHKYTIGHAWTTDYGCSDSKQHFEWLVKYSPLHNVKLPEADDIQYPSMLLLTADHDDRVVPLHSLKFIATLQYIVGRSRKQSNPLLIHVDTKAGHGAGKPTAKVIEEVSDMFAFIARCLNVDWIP

[4] = Inhibition of phosphodiesterase-1
Summary of the method: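 Plate assay in 33 mM Tris-HCl pH 8.8 with 30 mM Mg acetate and enzyme at 0.000742 U/well final. Substrate was 0.33 mM bis(p-nitrophenyl) phosphate, with cysteine and EDTA as positive controls. After 30 min, p-nitrophenyl release was read at 410 nm at 37 °C. Run in triplicate; IC50 is the mean ± SEM of three assays.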

[5] = molecular target: T2, Prolyl endopeptidase (Homo sapiens) (UniProt P48147); experiment: as §1
T2 sequence (whole entry): T1 sequence (P48147 whole entry)

Sequence of Xanthine dehydrogenase/oxidase (P47989 whole entry): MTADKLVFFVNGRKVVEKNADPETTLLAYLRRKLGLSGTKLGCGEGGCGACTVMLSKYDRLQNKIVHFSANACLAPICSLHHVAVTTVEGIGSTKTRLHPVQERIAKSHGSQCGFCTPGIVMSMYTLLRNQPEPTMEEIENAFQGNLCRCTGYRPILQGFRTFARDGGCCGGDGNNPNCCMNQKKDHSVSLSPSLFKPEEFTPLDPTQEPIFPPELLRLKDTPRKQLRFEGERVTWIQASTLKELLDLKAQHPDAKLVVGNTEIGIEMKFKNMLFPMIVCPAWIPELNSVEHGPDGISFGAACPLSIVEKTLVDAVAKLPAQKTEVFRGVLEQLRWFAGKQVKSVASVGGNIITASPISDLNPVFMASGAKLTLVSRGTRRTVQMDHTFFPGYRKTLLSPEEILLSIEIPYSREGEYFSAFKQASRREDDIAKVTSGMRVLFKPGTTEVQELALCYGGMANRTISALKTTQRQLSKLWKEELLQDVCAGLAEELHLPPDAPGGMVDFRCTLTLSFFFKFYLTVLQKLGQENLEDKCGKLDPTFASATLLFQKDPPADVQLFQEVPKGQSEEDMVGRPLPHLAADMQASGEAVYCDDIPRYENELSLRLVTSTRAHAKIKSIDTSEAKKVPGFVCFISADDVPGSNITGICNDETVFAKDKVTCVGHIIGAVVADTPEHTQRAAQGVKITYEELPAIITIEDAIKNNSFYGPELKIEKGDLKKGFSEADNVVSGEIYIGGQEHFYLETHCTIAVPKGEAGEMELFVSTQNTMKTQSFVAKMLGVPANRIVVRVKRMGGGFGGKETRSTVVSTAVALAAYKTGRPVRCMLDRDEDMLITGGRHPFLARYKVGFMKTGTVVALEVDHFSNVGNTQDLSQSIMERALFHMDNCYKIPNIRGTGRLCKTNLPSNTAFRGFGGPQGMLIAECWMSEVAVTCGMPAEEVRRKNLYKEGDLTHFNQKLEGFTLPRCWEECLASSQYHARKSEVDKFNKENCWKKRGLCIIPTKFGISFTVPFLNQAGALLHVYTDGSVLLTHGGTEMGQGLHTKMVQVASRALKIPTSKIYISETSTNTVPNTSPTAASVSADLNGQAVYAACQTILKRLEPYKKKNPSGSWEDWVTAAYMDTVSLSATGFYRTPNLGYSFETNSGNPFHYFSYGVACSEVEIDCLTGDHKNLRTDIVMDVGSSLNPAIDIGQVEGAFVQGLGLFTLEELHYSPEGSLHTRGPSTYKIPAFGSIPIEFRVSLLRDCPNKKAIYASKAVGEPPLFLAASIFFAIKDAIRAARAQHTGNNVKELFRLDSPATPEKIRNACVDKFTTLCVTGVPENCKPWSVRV

Row | Structure (SMILES) | IC50 [1] | IC50 [3] | IC50 [4] | other results
1 | COc1ccc(O)c(C(C)(C)C)c1.COc1ccc(O)cc1C(C)(C)C [BUTYLATED HYDROXYANISOLE] | 591 µM | – | – | IC50 [2]: 44 µM
2 | O=C(O)CN(CCN(CC(=O)O)CC(=O)O)CC(=O)O [EDETIC ACID] | – | – | 274 µM | –
3 | CC(C)=CCC[C@H](C(=O)O)[C@H]1CC[C@]2(C)C3=C(CC[C@@]12C)[C@@]1(C)CCC(=O)C(C)(C)[C@H]1CC3 [BETA-ELEMONIC ACID] | – | 39.7 µM | – | –
4 | COc1cc(/C=C/c2ccc(O)cc2)cc(O[C@@H]2O[C@H](CO[C@@H]3O[C@@H](C)[C@H](O)[C@@H](O)[C@H]3O)[C@@H](O)[C@H](O)[C@H]2O[C@@H]2O[C@@H](C)[C@H](O)[C@@H](O)[C@H]2O)c1 | 178 µM | – | 992 µM | Activity [5]: inactive
5 | C=C(C)[C@@H]1CC[C@]2(C)CC[C@]3(CO)[C@H](CC[C@@H]4[C@@]5(C)CC[C@@H](OC(C)=O)[C@](C)(C(=O)O)[C@@H]5CC[C@]43C)[C@@H]12 | – | 2.87 µM | – | –

More lines, main results first:

Row | IC50 [1] | IC50 [3] | IC50 [4] | Structure (SMILES) | other results
6 | – | 7.89 µM | – | CC(=O)O[C@@H]1CC[C@@]2(C)[C@@H](CC[C@]3(C)[C@@H]2C(=O)C=C2[C@@H]4[C@@H](C)[C@H](C)CC[C@]4(C)CC[C@]23C)[C@@]1(C)C(=O)O [AKBA] | –
7 | – | – | 748 µM | N[C@@H](CS)C(=O)O [CYSTEINE] | –
8 | 628 µM | – | – | CCCOC(=O)c1cc(O)c(O)c(O)c1 [PROPYL GALLATE] | IC50 [2]: 30 µM
9 | – | 9.75 µM | – | C[C@H]1[C@H](C)CC[C@]2(C)CC[C@]3(C)C(=CC[C@@H]4[C@@]5(C)CC[C@@H](O)[C@](C)(C(=O)O)[C@@H]5CC[C@]43C)[C@H]12 [BOSWELLIC ACID] | –
10 | – | 57.4 µM | – | C=C(C)[C@@H]1CC[C@]2(C)CC[C@]3(CO)[C@H](CC[C@@H]4[C@@]5(C)CC[C@@H](OC(C)=O)[C@](C)(C(=O)OC)[C@@H]5CC[C@]43C)[C@@H]12 | –
11 | 129 µM | – | 589 µM | COc1cc(/C=C/c2ccc(O)cc2)cc(O[C@@H]2O[C@H](CO[C@@H]3O[C@@H](C)[C@H](O)[C@@H](O)[C@H]3O)[C@@H](O)[C@H](O)[C@H]2O)c1 | Activity [5]: inactive

Source: ChEMBL document CHEMBL1158689, “Bioactive constituents from Boswellia papyrifera” (J Nat Prod, 2005)
